Values joined by “and” are separate entries in the source; they are usually repeats but may differ in a detail not shown here. Equal values may be shown once. *1 amine or outer side, *2 acyl side, *3 side chain or, on linkers, in order; H or OH if unused. Where a SMILES comes first, the peptide text is derived from it. Bridges are numbered along the chain shown (N, C = ends). Roman numbers before positions name the chains, in order. [ ]: non-standard residue; d: D form. Hexamethylenediamine = C(CCCN[*:2])CCN[*:1]; Dip = N[C@H](C(=O)O)C(c1ccccc1)c1ccccc1; Chg = N[C@H](C(=O)O)C1CCCCC1; NMeA = CN[C@@H](C)C(=O)O
Key:
Fibroblast = assay: Multiplex assay against human fibroblast; format: toxicity, cell-based; settings: number of replicates 2
In short: (§1)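 At seeding, live cells were stained with Hoechst33342, BioTracker Green Microtubule Cytoskeleton Dye, MitoTracker Red and Annexin V Alexa Fluor 680. After compound addition they were imaged on a CQ1 microscope at 37°C and 5% CO2, and CellPathfinder machine-learning gating sorted them into Hoechst high-intensity objects or normal cells, with normal cells further split into healthy, pyknosed or fragmented nuclei and pyknosed cells into mitotic or apoptotic. Tubulin, mitochondrial-mass and membrane-permeability phenotypes are given as per cents of cells with healthy nuclei.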

U2OS = assay: Multiplex assay against U2OS; format: toxicity, cell-based; settings: human, number of replicates 2; in short: as §1
[1] = 24 h, 1 µM, compound concentration 1 uM
[2] = 24 h, 10 µM, compound concentration 10 uM
[3] = 48 h, 1 µM, compound concentration 1 uM
[4] = 48 h, 10 µM, compound concentration 10 uM
[5] = 12 h, 1 µM, compound concentration 1 uM
[6] = 12 h, 10 µM, compound concentration 10 uM

CN[C@@H](C)C(=O)N[C@H](C(=O)N1CCC[C@H]1C(=O)N[C@H](C(=O)NCCCCCCNC(=O)[C@@H](NC(=O)[C@@H]1CCCN1C(=O)[C@@H](NC(=O)[C@H](C)NC)C1CCCCC1)C(c1ccccc1)c1ccccc1)C(c1ccccc1)c1ccccc1)C1CCCCC1 (I: H-[NMeA][Chg]P[Dip] / II: H-[NMeA][Chg]P[Dip]; linker I:C-II:C via Hexamethylenediamine)
Population Mitochondria Different-Phenotype (%) (Fibroblast; [1]): 4% and 2%
Population Mitotic Cells (%) (Fibroblast; [1]): 56% and 55%
Population Normal (%) (Fibroblast; [1]): 100% and 99%
Population Pyknosed Nuclei (%) (Fibroblast; [1]): 21% and 22%
Population Tubulin-Different-Phenotype (%) (Fibroblast; [1]): 24% and 16%
Total Cell Count (Fibroblast; [1]): 203 and 176
Population Apoptotic (%) (Fibroblast; [2]): 72% and 60%
Population Fragmented Nuclei (%) (Fibroblast; [2]): 22% and 20%
Population Healthy Nuclei (%) (Fibroblast; [2]): 48% and 60%
Population Hoechst High Intensity Objects (%) (Fibroblast; [2]): 0%
Population Membrane Permeable-Phenotype (%) (Fibroblast; [2]): 9% and 11%
Population Mitochondria Different-Phenotype (%) (Fibroblast; [2]): 36% and 23%
Population Mitotic Cells (%) (Fibroblast; [2]): 27% and 39%
Population Normal (%) (Fibroblast; [2]): 100%
Population Pyknosed Nuclei (%) (Fibroblast; [2]): 29% and 19%
Population Tubulin-Different-Phenotype (%) (Fibroblast; [2]): 63% and 71%
Total Cell Count (Fibroblast; [2]): 249 and 210
Population Apoptotic (%) (Fibroblast; [3]): 52% and 53%
Population Fragmented Nuclei (%) (Fibroblast; [3]): 16% and 12%
Population Healthy Nuclei (%) (Fibroblast; [3]): 65% and 73%
Population Hoechst High Intensity Objects (%) (Fibroblast; [3]): 0%
Population Membrane Permeable-Phenotype (%) (Fibroblast; [3]): 3% and 5%
Population Mitochondria Different-Phenotype (%) (Fibroblast; [3]): 3% and 2%
Population Mitotic Cells (%) (Fibroblast; [3]): 47% and 46%
Population Normal (%) (Fibroblast; [3]): 100%
Population Pyknosed Nuclei (%) (Fibroblast; [3]): 17% and 14%
Population Tubulin-Different-Phenotype (%) (Fibroblast; [3]): 23% and 13%
Total Cell Count (Fibroblast; [3]): 206 and 194
Population Apoptotic (%) (Fibroblast; [4]): 83% and 76%
Population Fragmented Nuclei (%) (Fibroblast; [4]): 35% and 30%
Population Healthy Nuclei (%) (Fibroblast; [4]): 57%
Population Hoechst High Intensity Objects (%) (Fibroblast; [4]): 0%
Population Membrane Permeable-Phenotype (%) (Fibroblast; [4]): 8% and 3%
Population Mitochondria Different-Phenotype (%) (Fibroblast; [4]): 12% and 20%
Population Mitotic Cells (%) (Fibroblast; [4]): 16% and 23%
Population Normal (%) (Fibroblast; [4]): 100% and 99%
Population Pyknosed Nuclei (%) (Fibroblast; [4]): 6% and 12%
Population Tubulin-Different-Phenotype (%) (Fibroblast; [4]): 79% and 67%
Total Cell Count (Fibroblast; [4]): 258 and 314
Population Apoptotic (%) (U2OS; [5]): 75% and 38%
Population Healthy Nuclei (%) (U2OS; [5]): 41% and 84%
Population Hoechst High Intensity Objects (%) (U2OS; [5]): 0%
Population Membrane Permeable-Phenotype (%) (U2OS; [5]): 0%
Population Mitochondria Different-Phenotype (%) (U2OS; [5]): 0%
Population Mitotic Cells (%) (U2OS; [5]): 25% and 61%
Population Normal (%) (U2OS; [5]): 100%
Population Pyknosed Nuclei (%) (U2OS; [5]): 7% and 12%
Population Tubulin-Different-Phenotype (%) (U2OS; [5]): 36% and 78%
Total Cell Count (U2OS; [5]): 53 and 104
Population Apoptotic (%) (U2OS; [6]): 90% and 91%
Population Healthy Nuclei (%) (U2OS; [6]): 62% and 56%
Population Hoechst High Intensity Objects (%) (U2OS; [6]): 1% and 0%
Population Membrane Permeable-Phenotype (%) (U2OS; [6]): 10% and 0%
Population Mitochondria Different-Phenotype (%) (U2OS; [6]): 20% and 19%
Population Mitotic Cells (%) (U2OS; [6]): 9% and 8%
Population Normal (%) (U2OS; [6]): 98% and 100%
Population Pyknosed Nuclei (%) (U2OS; [6]): 31% and 21%
Population Tubulin-Different-Phenotype (%) (U2OS; [6]): 57% and 22%
Population Apoptotic (%) (U2OS; [1]): 62% and 52%
Population Healthy Nuclei (%) (U2OS; [1]): 47% and 89%
Population Hoechst High Intensity Objects (%) (U2OS; [1]): 0%
Population Membrane Permeable-Phenotype (%) (U2OS; [1]): 9% and 0%
Population Mitochondria Different-Phenotype (%) (U2OS; [1]): 0%
Population Mitotic Cells (%) (U2OS; [1]): 37% and 47%
Population Normal (%) (U2OS; [1]): 100%
Population Pyknosed Nuclei (%) (U2OS; [1]): 12% and 9%
Total Cell Count (U2OS; [1]): 65 and 175
Population Apoptotic (%) (U2OS; [2]): 77% and 80%
Population Fragmented Nuclei (%) (U2OS; [2]): 9%
Population Healthy Nuclei (%) (U2OS; [2]): 54% and 58%
Population Hoechst High Intensity Objects (%) (U2OS; [2]): 0%
Population Membrane Permeable-Phenotype (%) (U2OS; [2]): 11% and 8%
Population Mitotic Cells (%) (U2OS; [2]): 22% and 19%
Population Normal (%) (U2OS; [2]): 100% and 99%
Population Pyknosed Nuclei (%) (U2OS; [2]): 35% and 32%
Population Tubulin-Different-Phenotype (%) (U2OS; [2]): 23% and 47%
Population Apoptotic (%) (U2OS; [3]): 78% and 74%
Population Healthy Nuclei (%) (U2OS; [3]): 45% and 79%
Population Hoechst High Intensity Objects (%) (U2OS; [3]): 0%
Population Membrane Permeable-Phenotype (%) (U2OS; [3]): 9% and 2%
Population Mitochondria Different-Phenotype (%) (U2OS; [3]): 4% and 0%
Population Mitotic Cells (%) (U2OS; [3]): 21% and 25%
Population Normal (%) (U2OS; [3]): 100%
Population Pyknosed Nuclei (%) (U2OS; [3]): 20% and 12%
Population Tubulin-Different-Phenotype (%) (U2OS; [3]): 33% and 81%
Population Apoptotic (%) (U2OS; [4]): 94% and 76%
Population Fragmented Nuclei (%) (U2OS; [4]): 7% and 14%
Population Healthy Nuclei (%) (U2OS; [4]): 63% and 52%
Population Hoechst High Intensity Objects (%) (U2OS; [4]): 0%
Population Membrane Permeable-Phenotype (%) (U2OS; [4]): 9% and 10%
Population Mitochondria Different-Phenotype (%) (U2OS; [4]): 7% and 8%
Population Normal (%) (U2OS; [4]): 99% and 100%
Population Pyknosed Nuclei (%) (U2OS; [4]): 28% and 33%
Population Tubulin-Different-Phenotype (%) (U2OS; [4]): 50% and 34%
